Most compounds without a hit are left out; they make up all but 4.4% or so of the library.
AHR activator – AHR activators, primary screen, cell-based, luminescence, luciferase reporter, human; Aryl hydrocarbon receptor (Homo sapiens), P35869; activation, % at 5 µM; AHR-responsive luciferase reporter cells; 2.5% of 320,000 active; AID 2796, 2010; in the data active means activation above about 47%
bovine MsrA act – bovine MsrA enzyme activators, primary screen, biochemical, absorbance, HTS; purified bovine MsrA, absorbance read-out; activation, % at 10.6 µM; 0.3% of 360,000 active; AID 602163, 2012; in the data active means activation above about 7.5%
AI-2 QS mod – Vibrio harveyi AI-2 quorum sensing modulators, primary screen, JMH597 strain, luminescence/OD600 ratio | 0.4% of 300,000 active | activity change, % at 7.5 µM | Vibrio harveyi JMH597 AI-2 luminescence/OD600 ratio, 9 h; active compounds read low; strain lacks LuxN and CqsS sensors; 0 = neutral-control median; in the data active means activity change below about -75%, passing the limit was not always enough;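 further: luminescence divided by OD600 gain over 9 h not by final OD600 alone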
MsrA inh – bovine MsrA enzyme inhibitors, primary screen, biochemical, absorbance, HTS | Methionine sulfoxide reductase A (Bos taurus) | AID 651718, 2012 | inhibition, % at 15.5 µM | purified bovine MsrA, absorbance read-out | 0.75% of 360,000 active; in the data active means inhibition above about 4.5%
Tb MetRS inh – T. brucei MetRS inhibitors, primary screen, biochemical, luminescence | purified T. brucei MetRS, ATP depletion, Kinase-Glo luminescence | 0.4% of 360,000 active | inhibition, % at 11.9 µM | methionyl-tRNA synthetase (Trypanosoma brucei brucei);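 active means inhibition above a per-plate cutoff of the control wells' mean inhibition plus 3 SD, cut at about 5.5% in these data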
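Material – parasite MetRS enzyme · Medium – HEPES-MgCl2-KCl buffer plus DTT, spermine, BSA, pyrophosphatase · Reagent – ATP, methionine and E. coli bulk tRNA substrates · Times – 15 min enzyme-compound preincubation, 2 h reaction, 10 min detection, 25 °C · Measured by – luminescence of leftover ATP · Evaluation – percent inhibition relative to median high and low control wells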
HTR2A ag – mouse Htr2a agonists via beta-arrestin recruitment, primary screen, cell-based, luminescence; 5-hydroxytryptamine receptor 2A (Mus musculus), P35363; CHO-K1 mHTR2A beta-arrestin complementation; percent of 30 µM serotonin response; activation, % at 7.6 µM; 0.66% of 360,000 active; AID 624169, 2012;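 active means activation above a run cutoff, the mean activation of all tested compounds plus 3 SD, cut at about 14% in these data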
Target sequence (P35363 whole entry, looked up): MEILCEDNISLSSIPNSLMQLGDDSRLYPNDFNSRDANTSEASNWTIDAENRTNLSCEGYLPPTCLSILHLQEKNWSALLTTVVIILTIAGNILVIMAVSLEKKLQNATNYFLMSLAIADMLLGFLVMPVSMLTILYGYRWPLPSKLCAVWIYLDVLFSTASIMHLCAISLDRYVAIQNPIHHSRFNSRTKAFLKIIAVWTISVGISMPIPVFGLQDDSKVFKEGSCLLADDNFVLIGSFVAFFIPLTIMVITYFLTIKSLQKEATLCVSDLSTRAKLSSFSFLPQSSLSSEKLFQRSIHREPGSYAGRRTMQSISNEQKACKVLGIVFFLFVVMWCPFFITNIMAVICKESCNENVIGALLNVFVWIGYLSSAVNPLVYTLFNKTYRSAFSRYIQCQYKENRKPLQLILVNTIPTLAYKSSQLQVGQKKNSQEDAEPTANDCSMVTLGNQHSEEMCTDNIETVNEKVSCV
OPRM1 ag – OPRM1 agonists via beta-arrestin recruitment, confirmation, counter-screen for mouse HTR2A agonist project, cell-based, luminescence, single concentration. shares compounds with HTR2A ag. U2OS OPRM1 beta-arrestin PathHunter; DMSO 0%, DAMGO 9.3 µM 100%. activation, % at 9.3 µM. 5.3% of 2,300 active;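 active means mean activation above the mean of DMSO-only wells plus 3 SD, cut at about 0.5% in these data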
HTR2A ag conf – mouse HTR2A agonists, beta-arrestin recruitment, confirmation, cell-based, luminescence, CHO-K1 PathHunter, triplicate | shares compounds with HTR2A ag | DMSO 0%, 30 µM serotonin 100% | activation, % at 7.6 µM | 19% of 2,300 active | AID 624381, 2012;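 active means mean activation across triplicates above the hit threshold derived in the original primary screen, cut at about 15% in these data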
A number is an active result; . = inactive; / = no result shown.

SMILES	AHR activator	bovine MsrA act	AI-2 QS mod	MsrA inh	Tb MetRS inh	HTR2A ag	OPRM1 ag	HTR2A ag conf
COc1ccc(C2/C(=C(\O)c3ccc4c(c3)OCCO4)C(=O)C(=O)N2Cc2cccnc2)cc1OC (centres undefined)	.	.	.	.	.	19.9	.	.
COc1cccc(-c2cc(N3CCN(C(=O)c4ccoc4)CC3)n3nc(-c4cccc(Cl)c4)cc3n2)c1	/	.	/	.	.	16	.	.
COc1ccc2[nH]cc(CCN=C3SCC(=O)N3C)c2c1	.	.	.	.	.	18	.	.
Cc1ccc(CN2C(=O)c3ccccc3NC2c2cc(Br)ccc2O)cc1 (centres undefined)	.	.	.	.	.	.	/	/
CNC(=O)C1CCN(S(=O)(=O)c2c(C)noc2/C=C/c2ccc(OC)cc2)CC1	.	.	.	.	.	20	.	.
Cn1c(N)c(C(=O)COC(=O)CNC(=O)c2ccc(Cl)cc2Cl)c(=O)n(C)c1=O	.	.	/	.	.	14.5	.	.
NC(=O)c1ncn([C@@H]2O[C@H](CNS(=O)(=O)c3cc4ccccc4s3)[C@@H](O)[C@H]2O)n1	/	.	/	.	.	.	/	/
c1csc(-c2nnc(NC3CCCCC3)c3ccccc23)c1	.	.	.	.	.	23.4	.	.
CCOc1ccc(S(=O)(=O)Nc2cc(SCC(=O)O)c(O)c3ccccc23)cc1	/	.	.	.	.	.	/	/
CCOC(=O)c1sc2nc(C)nc(N3CCN(c4ncccn4)CC3)c2c1C	.	.	.	.	.	.	/	/
c1ccc(CCN2CCN(c3ncnc4c3cnn4-c3ccccc3)CC2)cc1	.	.	.	.	.	.	/	/
COCC#Cc1ccc2c(c1)O[C@H](CN(C)C(=O)c1ccccc1)[C@@H](C)CN([C@H](C)CO)S2(=O)=O	/	/	/	.	/	/	/	/
CCc1ccc(OCCCC(=O)Nc2ccc(S(=O)(=O)Nc3cc(C)nc(C)n3)cc2)cc1	.	.	.	.	.	15	.	.
C=C1C(=O)OC2C1C(OC(=O)C(C)=CC)CC(=C)C1C(O)C3OC3(C)C21O (centres undefined)	/	.	/	.	.	16	.	.
Cc1cccc(N2CCN(c3ccc(N4C(=O)CCCC4=O)cc3[N+](=O)[O-])CC2C)c1 (centres undefined)	70	.	.	.	.	15	.	.
C=CCn1c(=O)/c(=C/c2ccc(C)o2)s/c1=C(/C#N)C(=O)c1ccccc1	.	.	.	.	.	15	.	.
Cc1ccc(S(=O)(=O)NCC(NCc2ccc(F)cc2)c2ccccc2)cc1 (centres undefined)	/	.	/	.	.	.	/	/
NC(=O)c1ccc(N=Nc2c(O)c3ccccc3[nH]c2=O)cc1	.	/	.	/	/	/	/	/
CCCN1CCc2nc(SCC(=O)Nc3ccc(C)c(Cl)c3)[nH]c(=O)c2C1	.	.	.	.	.	.	/	/
CC(C)NNC(=O)c1ccncc1	.	.	.	.	.	28.5	.	44.8
Cc1ccc(S(=O)(=O)N2CCCc3nc(-c4ccccc4)ccc32)cc1	/	/	/	.	/	/	/	/
CCCCOC(=O)c1ccc(OC(=O)c2cccnc2)cc1	.	.	.	.	.	.	/	/
Cc1cc(=O)oc2cc(OCc3c(F)cccc3Cl)ccc12	/	/	/	.	/	/	/	/
CCOC(=O)CSc1nc2ccccc2n1CC(=O)NC(C)(C)C	.	.	.	.	.	.	/	/
CN(Cc1ccccc1)C(=O)c1ccc2sc([C@@H]3O[C@H](CO)[C@H](O)[C@H](O)[C@H]3O)nc2c1	/	.	/	.	.	21	.	.
SMILES	AHR activator	bovine MsrA act	AI-2 QS mod	MsrA inh	Tb MetRS inh	HTR2A ag	OPRM1 ag	HTR2A ag conf
COc1ccc(NC(=O)Cc2nc3ccccc3[nH]2)cc1	.	.	.	.	.	84.9	.	.
CS/C(N)=N/N=C/c1cc(C)ccc1O	.	.	.	.	.	.	/	/
O=C1NC[C@H](Cc2ccccc2)N(C[C@H]2CCCN2C[C@H](Cc2ccc(O)cc2)N2C[C@H](Cc3ccc(O)cc3)N(CC3CCCCCC3)C(=O)C2=O)C1=O	/	.	/	.	.	26.2	.	73.4
S=C(Nc1ccccc1Cl)NC1CCN(Cc2ccccc2)CC1	.	.	.	.	.	.	/	/
Cc1cc(C(C)(C)C)c(O)c(C)c1CC1=NCCN1	.	.	.	.	.	31.8	.	41.2
CC(=O)c1ccc(Oc2cnccn2)cc1	.	.	.	.	.	16	.	.
COc1ccc(S(=O)(=O)Nc2ccccn2)cc1	.	.	.	.	.	.	/	/
Cc1ccccc1C(=O)N[C@H](C(=O)N1CCC[C@H]1C(=O)NCCc1ccccc1Cl)c1ccccc1	/	/	/	.	/	/	/	/
COc1ccccc1-c1cccc2[nH]c3c(c12)CCN1C(=O)[C@H]2[C@H](C)ON(C)[C@H]2C[C@@H]31	/	/	/	.	/	/	/	/
COc1cc2c(cc1NC(=O)CSc1ccc(C)cc1)oc1ccccc12	.	.	.	.	.	.	/	/
Nc1nc2c(ncn2[C@@H]2O[C@H](C(=O)N[C@H](Cc3ccccc3)C(=O)O)[C@@H](O)[C@H]2O)c(=O)[nH]1	/	/	/	.	/	/	/	/
CN1CCN(c2ncnc3c2ncn3[C@H]2CN(Cc3ccncc3)C[C@@H](CO)O2)CC1	/	.	/	.	.	15	/	.
CN1CCN(c2ccc(Cl)cc2NC(=O)c2ccc(=O)n(C)n2)CC1	.	.	.	.	.	18	.	.
Cc1ccc(S(=O)(=O)NCC(=O)N2CCCCC2)cc1	.	.	.	.	.	14	.	.
COCCn1cnnc1SCC(=O)Nc1sc2c(c1C#N)CCC2	.	.	/	.	.	17.3	.	.
CC(Sc1ccc(Cl)cc1)C(=O)N(C)CC(=O)Nc1ccc(N2CCOCC2)cc1 (centres undefined)	.	.	.	.	.	18.3	.	.

Screening results deposited in PubChem by several laboratories.
